Most compounds without a hit are left out; they make up all but 4.3% or so of the library.
SMARCA2 act = increases SMARCA2 function in MMTV reporter cells. MG213 cells, MMTV-luciferase reporter, dexamethasone, overnight. activation, % at 9.1 µM. 370,000 tested, 1% active; in the data active = activation above about 7.8%;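 note: 0% = vehicle wells and 100% = reference activator wells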
AHR activator = human AHR activation; P35869; 320,000 tested, 2.5% active; AID 2796; AHR-responsive luciferase reporter cells, luminescence; activation, % at 5 µM; in the data active = activation above about 47%;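 note: 0% = vehicle wells and 100% = reference agonist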
SR-BI DiI-HDL act = activators of SR-BI mediated HDL lipid uptake | CHO ldlA[mSR-BI] cells, DiI-HDL uptake fluorescence, 3 h; 100 = double the neutral-control signal | 320,000 tested, 0.096% active | activation, % at 12.5 µM;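 active = mean replicate activation of at least 60% and every replicate at or above 60%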;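 note: 0% = median plate neutral-control signal and 100% = twice that signal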
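Assay system: CHO ldlA[mSR-BI] cells, LDL receptor-null, SR-BI overexpressing; medium: Ham's F12 with 0.5% BSA, HEPES 25 mM, pH 7.4; also added: DiI-HDL 10 µg/mL; timing: 3 h uptake period with compound, 37 °C; signal: DiI fluorescence, bottom read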
Lipid droplet = hepatic lipid droplet formation modulation; AML12 mouse hepatocytes, oleate lipid droplets, BODIPY imaging; inhibition, % at 6.5 µM; 240,000 tested, 0.4% active; AID 1656;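 active = lipid droplet intensity inhibited by at least 50%, with more than 500 cells counted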
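Assay system: AML12 mouse liver cells | Compound: 6.5 µM single-point dosing | Schedule: Overnight exposure | Technique: Fluorescence imaging, 20x objective, two fields per well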
Yeast superoxide = caloric restriction mimetics inhibiting age-related superoxide in yeast. AID 2690. S. cerevisiae aged cells, superoxide DHE fluorescence; hits give low values. 330,000 tested, 0.18% active. superoxide response (% of plate mean), % at 10 µM;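 active = superoxide response under a set limit, about three screen SD below normal, cut at about 65% in these data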;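 note: yeast aged for seven days with compound at 30 °C before DHE staining; 100% = average MFI of all compound-treated wells on the plate with controls excluded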
SR-BI HDL uptake = blocks mouse SR-BI lipid uptake from DiI-HDL; 320,000 tested, 0.96% active; inhibition, % at 12.5 µM; Q61009; ldlA[mSR-BI] CHO cells, DiI-HDL uptake fluorescence, 3 h; AID 488896;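 active = mean replicate inhibition of at least 70% and a set share of replicates each scoring 70 or more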;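 note: 0% = median of neutral control wells and 100% = median of positive control wells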
Target sequence (Q61009 whole entry, looked up): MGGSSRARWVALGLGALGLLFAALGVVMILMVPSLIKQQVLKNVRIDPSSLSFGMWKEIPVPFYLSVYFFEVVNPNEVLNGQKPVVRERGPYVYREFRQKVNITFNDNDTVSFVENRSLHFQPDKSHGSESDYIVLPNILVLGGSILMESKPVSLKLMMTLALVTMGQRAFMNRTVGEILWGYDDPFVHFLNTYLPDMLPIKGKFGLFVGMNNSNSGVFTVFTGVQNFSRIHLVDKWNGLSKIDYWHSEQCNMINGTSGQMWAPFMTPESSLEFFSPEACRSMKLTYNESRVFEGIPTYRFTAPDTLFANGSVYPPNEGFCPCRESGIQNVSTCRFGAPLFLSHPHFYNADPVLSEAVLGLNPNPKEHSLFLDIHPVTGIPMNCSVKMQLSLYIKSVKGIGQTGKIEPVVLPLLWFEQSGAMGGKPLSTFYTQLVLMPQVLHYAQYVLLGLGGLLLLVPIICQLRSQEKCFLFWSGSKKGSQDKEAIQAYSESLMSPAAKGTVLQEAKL
Superoxide pick = yeast aging superoxide inhibition, cherry pick confirmation. S. cerevisiae aging, superoxide DHE fluorescence; hits give low values. shares compounds with Yeast superoxide. 850 tested, 1% active. superoxide response (% of plate), % at 10 µM;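 active = superoxide signal below 65% of the plate average of sample wells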;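 note: cells aged with compound for 7 days at 30 degrees C before staining; 100% equals mean DHE fluorescence of all compound wells on the plate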
DHE counter = compound alters DHE oxidation or fluorescence in yeast; shares compounds with Yeast superoxide; S. cerevisiae BY4741, flow cytometry; hits give low values; fluorescence response, % at 10 µM; 850 tested, under 10 active; AID 435000;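 active = fluorescence response below 15%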;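 note: percent of the mean fluorescence averaged over all compound wells on the plate; lower means stronger quenching of DHE signal or ROS scavenging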
The depositor's hits bear a star; x = no result shown.

SMILES	SMARCA2 act	AHR activator	SR-BI DiI-HDL act	Lipid droplet	Yeast superoxide	SR-BI HDL uptake	Superoxide pick	DHE counter
Cc1cc(C)nc(CCNC(=O)C2CCC(=O)N(Cc3ccccc3F)C2)n1 (configuration not stated)	-0.5	1.7	30.0	16.7	64.7*	-30.0	94.9	94.8
O=C(CSc1nnc(-c2ccco2)n1Cc1ccccc1)c1ccccc1	5.0	18.2	4.4	x	102.0	-4.4	x	x
CC(C)c1cc(C(C)C)c(S(=O)(=O)N2CCC(C(=O)NCc3cccs3)CC2)c(C(C)C)c1	-2.9	x	x	x	x	x	x	x
Cc1ccc(-c2nc3ccccc3c(=O)n2O)cc1	-2.8	9.4	-9.2	x	58.5*	9.2	92.5	110.6
Cn1c(=O)c2[nH]c(-c3cccnc3)nc2n(C)c1=O	-1.4	34.5	4.9	x	58.0*	-4.9	90.9	91.9
CCN(CC)C(=O)CSc1nnc(-c2ccccn2)n1C	-5.9	x	x	x	x	x	x	x
COc1ccc(Br)c(/C=N/NC(=O)COc2ccc(-c3ccccc3)cc2)c1	-0.7	23.7	5.8	-6.9	94.2	-5.8	x	x
COc1ccc(N2CCN(C(=O)c3cccnc3)CC2)c([N+](=O)[O-])c1	-2.7	3.0	13.3	x	98.3	-13.3	101.2	93.7
C=CCN1[C@@H](CC(C)C)COc2cccc(F)c2S1(=O)=O	-3.1	x	x	x	x	x	x	x
COc1ccc(-c2cc(C(=O)NN=Cc3ccc(-c4ccccc4)cc3)[nH]n2)cc1	0.4	x	x	x	x	x	x	x
C[C@H](NS(=O)(=O)c1ccc(Cl)cc1)C(=O)OCC(=O)NCCc1ccc(S(N)(=O)=O)cc1	4.3	x	-7.9	x	x	7.9	x	x
CC(C)(C)OC(=O)N1CCC2CCN(CCc3ccccc3)CC21 (configuration not stated)	-4.7	x	x	x	x	x	x	x
COc1ccc2nc(Nc3nc(C)c(CCC(C)C)c(=O)[nH]3)nc(C)c2c1	-2.0	2.9	-34.3	13.7	65.3*	34.3	121.7	108.3
CCN(CC)C(=O)CCn1nc(-c2ccc(C)cc2)c2ccccc2c1=O	x	1.5	-29.5	-9.1	37.0*	29.5	99.8	93.7
Nc1nc(NCc2ccc(Cl)cc2)nc(NCCO)c1[N+](=O)[O-]	-6.8	-2.2	-25.1	2.5	106.4	25.1	x	x
C=CCN(CC#CC(=C)C)CC1CC1	-1.7	x	x	x	x	x	x	x
NNC(=O)C(Cc1ccc(O)cc1)N1Cc2ccccc2C1=O (configuration not stated)	-4.0	11.6	11.5	2.4	88.0	-11.5	x	x
Fc1ccc(OCc2nc(-c3ccc(Br)o3)no2)c(F)c1	-0.7	3.7	3.4	x	93.0	-3.4	x	x
CCc1ccc(NC(=O)CCS(=O)(=O)c2ccc(Cl)cc2)cc1	1.3	1.8	11.4	-0.8	51.4*	-11.4	84.0	95.1
Cn1c(=O)c2c(nc(CN3CCOCC3)n2CCN2CCOCC2)n(C)c1=O	x	-1.9	6.1	-3.8	59.7*	-6.1	94.4	92.1
Cc1cc([N+](=O)[O-])nn1Cc1ccc(C(=O)N/N=C/c2ccc(O)cc2O)cc1	-1.6	1.1	-41.2	5.0	64.9*	41.1	94.5	94.0
C[C@@H](C(=O)OCC(=O)NCCc1ccc(S(N)(=O)=O)cc1)N1C(=O)C2CCCCC2C1=O (some centres not stated)	0.7	0.7	-15.3	1.6	65.4*	15.3	101.2	94.3
CC(C)C[C@H]1COc2cccc(NCCO)c2S(=O)(=O)N1	-2.5	x	x	x	x	x	x	x
Cc1ccc(S(=O)(=O)NCc2ccc(C(=O)NC3CCCCC3)cc2)cc1	-5.2	1.3	-25.2	-4.0	107.6	25.2	x	x
CNC(=O)c1cc(Nc2nnc(-c3ccc(C)c(S(N)(=O)=O)c3)c3ccccc23)ccc1OC	-0.3	3.6	-66.6	-20.7	58.2*	66.6	115.2	111.3
SMILES	SMARCA2 act	AHR activator	SR-BI DiI-HDL act	Lipid droplet	Yeast superoxide	SR-BI HDL uptake	Superoxide pick	DHE counter
CCOC(=O)N1CCN(C(=O)c2cnn3c(C(F)F)cc(-c4ccc(C)cc4)nc23)CC1	0.6	0.3	-66.1	9.1	90.4	66.1	x	x
CC1CCCCN1S(=O)(=O)c1ccc(C(=O)Nc2nnc(C3=COCCO3)o2)cc1 (configuration not stated)	-3.0	1.3	22.1	4.8	126.5	-22.1	93.9	100.6
O=C(O)c1c(N2CCCCC2)ccc([N+](=O)[O-])c1N1CCCCC1	-3.4	3.5	0.0	5.1	52.7*	0.0	102.2	108.8
COc1ccc(Sc2cccc3c2S(=O)(=O)N(C2CC2)C[C@@H](COCc2ccccc2)O3)cc1OC	-2.5	x	x	x	x	x	x	x
COc1ccc(C(=O)N2CCN(c3ccc(C)cc3)CC2)cc1OC	-1.1	0.9	-1.2	x	91.0	1.2	110.5	105.7
Nc1nc2ccccc2n1/N=C/c1cccnc1	0.0	32.5	35.1	x	105.3	-35.1	x	x
CCCn1c2ccc(/C(C)=N\O)cc2c2cc(/C(C)=N/O)ccc21	1.8	48.0*	-100.7	x	111.8	100.7*	103.6	89.8
CC(C)c1cc(-c2cc(-c3ccc(Cl)cc3)on2)nc(NC2CCCC2)n1	0.5	-1.5	-13.9	x	96.0	10.5	x	x
Fc1cccc2sc(Nc3nc4ccccc4s3)nc12	-0.3	43.5	x	-10.8	65.3*	x	93.4	109.5
CCCCc1nnn2c1C1c3cc(Br)ccc3CCN1C(=O)C2 (configuration not stated)	1.8	x	x	x	x	x	x	x
O=C(NCc1cccs1)C1C2C=CC3(CN(Cc4ccccc4)C(=O)C13)O2 (configuration not stated)	2.7	x	x	x	x	x	x	x
CCCOc1ccc2cc(-c3ccccn3)c(=O)oc2c1	1.0	-12.8	20.3	-4.7	59.5*	-20.3	100.1	95.5
OC(COCC(F)(F)C(F)(F)C(F)(F)C(F)F)Cn1c2ccc(Cl)cc2c2cc(Cl)ccc21 (configuration not stated)	x	0.0	-9.7	-30.2	97.0	9.7	108.5	93.5
CCC(=O)N1CCc2cc(S(=O)(=O)NCCC(=O)N3CCN(c4ccccc4)CC3)ccc21	-3.1	3.0	1.0	11.9	120.0	-1.0	x	x
O=C(O)c1ccc(-c2nc3ccccc3s2)o1	7.7	3.7	19.2	24.8	94.5	-19.2	x	x
Cc1cc(C)c(S(=O)(=O)Nc2ccc(O)cc2)c(C)c1	-2.7	-3.3	27.2	x	94.0	-27.2	121.4	120.8
CS(=O)(=O)N1CCC(C(=O)NCC2COc3ccccc3O2)CC1 (configuration not stated)	-1.2	x	x	x	x	x	x	x
C#CCNC(=O)C[C@@H]1C(=O)N(CCc2ccc(Cl)cc2)C2=CCCCC[C@]21C(=O)OC	-1.1	x	x	x	x	x	x	x
